Experimental data pooled from the literature.
Compare with care: the assays were run in different laboratories. Values after ≈ are worked out from the molar mass of the structure shown.

Compound	tested on	assay	test system	conditions	quantity	result
COc1cc(Cc2cnc(N)nc2N)cc(OC)c1OC	Shigella dysenteriae	microbial growth, broth dilution	–	24 h	MIC	16 µg/mL
Cc1cc(CC2CCCCC2)n(O)c(=O)c1	Cryptococcus gattii	microbial growth	–	–	MIC80	1.7 µM (≈ 0.376 µg/mL)
Cc1cc(NS(=O)(=O)c2ccc(N)cc2)no1	Salmonella enterica	microbial growth	CHOLERAESUIS	20 h, pH 7.2	MIC	2050 µg/mL
CCCCCCCCCCCC(=O)OC[C@H]1O[C@@H](n2cc(C)c(=O)[nH]c2=O)C[C@@H]1O	Bacillus cereus	microbial growth, broth dilution	–	–	MIC	4 µg/mL
COc1ccccc1Cc1cc(C)cc(=O)n1O	Cryptococcus gattii	microbial growth	–	–	MIC80	1.5 µM (≈ 0.368 µg/mL)
CS(=O)(=O)c1ccc([C@@H](O)[C@@H](CF)NC(=O)C(Cl)Cl)cc1	Salmonella enterica	microbial growth	CHOLERAESUIS	20 h, pH 5.5	MIC	4 µg/mL
CC(=O)c1cccc(NC(=O)C(=O)[C@H](CC(C)C)NC(=O)[C@H](CC(C)C)NC(=O)[C@H](CC(C)C)NC(=O)OCc2ccccc2)c1	RPMI-8226	cell growth or viability, MTS	–	72 h	IC50	48.7 nM
CC1=CC(=O)[C@H]2O[C@]1(C)O[C@H]([C@H](C)/C=C(C)/C=C/C(O)=C1/C(=O)CNC1=O)[C@H]2C	Bacillus cereus	microbial growth	–	–	MIC	25 µM
CC1=NN(CNC(=O)c2ccccc2)C(=O)C1=NNn1c(-c2ccccc2)nc2ccccc2c1=O	Salmonella enterica	microbial growth, broth dilution	PARATYPHI	24 h	MIC	51.9 µM
CC(/C=C/C(O)=C1/C(=O)CNC1=O)=C\[C@@H](C)[C@H]1O[C@@]2(C)O[C@H](C(=O)[C@@H]3O[C@@]32C)[C@@H]1C	Bacillus cereus	microbial growth	–	–	MIC	6.25 µM
CC(C)C[C@H](NC(=O)[C@H](Cc1c[nH]c2ccccc12)NC(=O)[C@H](C)NC(=O)OCc1ccccc1)C(=O)C(=O)Nc1ccccc1	RPMI-8226	cell growth or viability, MTS	–	72 h	IC50	760 nM
COc1cccc(Cc2cc(C)cc(=O)n2O)c1	Cryptococcus gattii	microbial growth	–	–	MIC80	2.3 µM (≈ 0.564 µg/mL)
CC1=NN(CNc2ccc(O)cc2)C(=O)C1=NNn1c(-c2ccccc2)nc2ccccc2c1=O	Salmonella enterica	microbial growth, broth dilution	PARATYPHI	24 h	MIC	107 µM
O=C(N[C@H](CO)[C@H](O)c1ccc([N+](=O)[O-])cc1)C(Cl)Cl	Salmonella enterica	microbial growth	CHOLERAESUIS	20 h, pH 7.2	MIC	4 µg/mL
CC1=CC[C@H]2O[C@]1(C)O[C@H]([C@H](C)/C=C(C)/C=C/C(O)=C1/C(=O)CNC1=O)[C@H]2C	Bacillus cereus	microbial growth	–	–	MIC	3.13 µM
C[C@H]1O[C@@H](O[C@H]2[C@@H](O)C[C@H](O[C@H]3[C@@H](O)C[C@H](O[C@H]4CC[C@@]5(C)[C@H](CC[C@@H]6[C@@H]5C[C@@H](O)[C@]5(C)[C@@H](C7=CC(=O)OC7)CC[C@]65O)C4)O[C@@H]3C)O[C@@H]2C)C[C@H](O)[C@@H]1O	ReNcell VM	cell growth or viability	–	24 h	IC50	~560 nM
COC[C@H](NC(=O)OCc1ccccc1)C(=O)N[C@@H](Cc1ccccc1)C(=O)N[C@@H](CC(C)C)C(=O)C(=O)Nc1ccccc1	RPMI-8226	cell growth or viability, MTS	–	72 h	IC50	437 nM
CC1=NN(CNC(=O)c2ccccn2)C(=O)C1=NNn1c(-c2ccccc2)nc2ccccc2c1=O	Salmonella enterica	microbial growth, broth dilution	PARATYPHI	24 h	MIC	104 µM
O=c1[nH]cc(F)c(=O)[nH]1	Shigella dysenteriae	microbial growth, broth dilution	–	24 h	MIC	4 µg/mL
CCC1(c2ccc(N)cc2)CCC(=O)NC1=O (centres unmarked)	IOSE-144	cell growth or viability, CCK-8	–	48 h	IC50	> 50000 nM
Cc1cc(Cc2ccccc2)n(O)c(=O)c1	Cryptococcus gattii	microbial growth	–	–	MIC80	1.7 µM (≈ 0.366 µg/mL)
CO/N=C(\C(=O)N[C@@H]1C(=O)N2C(C(=O)O)=C(CSc3nc(=O)c(=O)[nH]n3C)CS[C@H]12)c1csc(N)n1	Salmonella enterica	microbial growth	CHOLERAESUIS	20 h, pH 7	MIC	0.0625 µg/mL
CCCCCCCCCCCC(=O)OC[C@H]1O[C@@H](n2cc(C)c(=O)[nH]c2=O)C[C@@H]1OC(=O)c1ccc(C(C)(C)C)cc1	Bacillus cereus	microbial killing, broth dilution	–	–	MBC	8 µg/mL (≈ 13.7 µM)
